Values after ≈ are worked out from the molar mass of the structure shown.
Experiments:
Candida parapsilosis [1] = assay: Antimicrobial activity against Candida parapsilosis ATCC 22019 after 48 hrs by microdilution broth method; type: functional; settings: Lodderomyces parapsilosis, ATCC 22019, 48 h
Procedure, shortened: (§1)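 Yeasts were grown overnight on Sabouraud dextrose agar at 35°C, suspended in water, and adjusted at 530 nm to McFarland 0.5 (approximately 1-5 x 10^6 CFU/ml). They were then diluted 1:100 and 1:20 in RPMI 1640 with 0.165 M MOPS and 2% glucose. Compound in DMSO was tested at ten concentrations, 0.25–256 mg/L, with incubation at 35°C. At 48 h, MIC was read spectrophotometrically as 50% turbidity reduction versus growth control.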

Candida albicans [2] = assay: Antimicrobial activity against Candida albicans isolate 31 after 48 hrs by microdilution broth method; type: functional; settings: isolate 31, 48 h; procedure, shortened: as §1
Candida albicans [3] = assay: Antimicrobial activity against Candida albicans isolate 41 after 48 hrs by microdilution broth method; type: functional; settings: isolate 41, 48 h; procedure, shortened: as §1
Candida albicans [4] = assay: Antimicrobial activity against Candida albicans isolate 47 after 48 hrs by microdilution broth method; type: functional; settings: isolate 47, 48 h; procedure, shortened: as §1
Candida albicans [5] = assay: Antimicrobial activity against Candida albicans isolate 48 after 48 hrs by microdilution broth method; type: functional; settings: isolate 48, 48 h; procedure, shortened: as §1
Pichia kudriavzevii [6] = assay: Antimicrobial activity against Candida krusei isolate 31 after 48 hrs by microdilution broth method; type: functional; settings: isolate 31, 48 h; procedure, shortened: as §1
Pichia kudriavzevii [7] = assay: Antimicrobial activity against Candida krusei isolate 43 after 48 hrs by microdilution broth method; type: functional
Pichia kudriavzevii [8] = assay: Antimicrobial activity against Candida krusei isolate 48 after 48 hrs by microdilution broth method; type: functional
Candida tropicalis [9] = assay: Antimicrobial activity against Candida tropicalis isolate 33 after 48 hrs by microdilution broth method; type: functional; settings: isolate 33, 48 h; procedure, shortened: as §1
Candida tropicalis [10] = assay: Antimicrobial activity against Candida tropicalis isolate 11 after 48 hrs by microdilution broth method; type: functional; settings: isolate 11, 48 h; procedure, shortened: as §1
Candida tropicalis [11] = assay: Antimicrobial activity against Candida tropicalis isolate 15 after 48 hrs by microdilution broth method; type: functional; settings: isolate 15, 48 h; procedure, shortened: as §1
Candida tropicalis [12] = assay: Antimicrobial activity against Candida tropicalis isolate 22 after 48 hrs by microdilution broth method; type: functional; settings: isolate 22, 48 h; procedure, shortened: as §1
Nakaseomyces glabratus [13] = assay: Antimicrobial activity against Candida glabrata isolate 30 after 48 hrs by microdilution broth method; type: functional; procedure, shortened: as §1
Nakaseomyces glabratus [14] = assay: Antimicrobial activity against Candida glabrata isolate 32 after 48 hrs by microdilution broth method; type: functional; settings: isolate 32, 48 h; procedure, shortened: as §1
Nakaseomyces glabratus [15] = assay: Antimicrobial activity against Candida glabrata isolate 46 after 48 hrs by microdilution broth method; type: functional; procedure, shortened: as §1
Nakaseomyces glabratus [16] = assay: Antimicrobial activity against Candida glabrata isolate 49 after 48 hrs by microdilution broth method; type: functional; procedure, shortened: as §1
Candida parapsilosis [17] = assay: Antimicrobial activity against Candida parapsilosis isolate 26 after 48 hrs by microdilution broth method; type: functional; settings: Lodderomyces parapsilosis, isolate 26, 48 h; procedure, shortened: as §1
Candida parapsilosis [18] = assay: Antimicrobial activity against Candida parapsilosis isolate 39 after 48 hrs by microdilution broth method; type: functional; settings: Lodderomyces parapsilosis, isolate 39, 48 h
Procedure, shortened: (§2)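 Yeasts grown overnight on Sabouraud dextrose agar at 35°C, suspended in sterile water, and adjusted to McFarland 0.5 at 530 nm (about 1-5 x 10^6 CFU/ml), then diluted 1:100 and 1:20 in RPMI 1640 with 0.165 M MOPS and 2% glucose. Compound in DMSO tested at ten concentrations, 0.25-256 mg/L, at 35°C. MIC read spectrophotometrically at 48 h as 50% turbidity reduction versus growth control.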

Candida parapsilosis [19] = assay: Antimicrobial activity against Candida parapsilosis isolate 44 after 48 hrs by microdilution broth method; type: functional; settings: Lodderomyces parapsilosis, isolate 44, 48 h; procedure, shortened: as §1
Candida parapsilosis [20] = assay: Antimicrobial activity against Candida parapsilosis isolate 19 after 48 hrs by microdilution broth method; type: functional; settings: Lodderomyces parapsilosis, isolate 19, 48 h; procedure, shortened: as §1
[21] = system: Cryptococcus deneoformans; assay: Antimicrobial activity against Cryptococcus neoformans var. neoformans isolate 14 after 48 hrs by microdilution broth method; type: functional; settings: isolate 14, 48 h; procedure, shortened: as §1
[22] = system: Cryptococcus deneoformans; assay: Antimicrobial activity against Cryptococcus neoformans var. neoformans isolate 27 after 48 hrs by microdilution broth method; type: functional; settings: isolate 27, 48 h; procedure, shortened: as §1
[23] = system: Cryptococcus deneoformans; assay: Antimicrobial activity against Cryptococcus neoformans var. neoformans isolate 30 after 48 hrs by microdilution broth method; type: functional; settings: isolate 30, 48 h; procedure, shortened: as §1
[24] = system: Cryptococcus deneoformans; assay: Antimicrobial activity against Cryptococcus neoformans var. neoformans isolate 25 after 48 hrs by microdilution broth method; type: functional; settings: isolate 25, 48 h; procedure, shortened: as §1
Candida albicans [25] = assay: Antimicrobial activity against Candida albicans ATCC 90028 after 48 hrs by microdilution broth method; type: functional; settings: ATCC 90028, 48 h; procedure, shortened: as §2
Pichia kudriavzevii [26] = assay: Antimicrobial activity against Candida krusei ATCC 6258 after 48 hrs by microdilution broth method; type: functional; settings: ATCC 6258, 48 h
Escherichia coli = assay: Antimicrobial activity against Escherichia coli isolate after 24 hrs by microdilution broth method
Proteus mirabilis = assay: Antimicrobial activity against Proteus mirabilis isolate after 24 hrs by microdilution broth method
Pseudomonas aeruginosa [27] = assay: Antimicrobial activity against Pseudomonas aeruginosa isolate 1 after 24 hrs by microdilution broth method; settings: isolate 1, 24 h
Pseudomonas aeruginosa [28] = assay: Antimicrobial activity against Pseudomonas aeruginosa isolate 2 after 24 hrs by microdilution broth method; settings: isolate 2, 24 h
Staphylococcus aureus = assay: Antimicrobial activity against methicillin-susceptible Staphylococcus aureus isolate after 24 hrs by microdilution broth method

Compound | MIC (Candida parapsilosis [1]) [µg/mL] | MIC (Candida albicans [2]) [µg/mL] | MIC (Candida albicans [4]) [µg/mL] | MIC (Candida albicans [5]) [µg/mL] | MIC (Pichia kudriavzevii [6]) [µg/mL] | MIC (Pichia kudriavzevii [7]) [µg/mL] | MIC (Pichia kudriavzevii [8]) [µg/mL] | MIC (Candida tropicalis [9]) [µg/mL] | MIC (Candida tropicalis [10]) [µg/mL] | MIC (Candida tropicalis [12]) [µg/mL] | MIC (Nakaseomyces glabratus [13]) [µg/mL] | MIC (Nakaseomyces glabratus [14]) [µg/mL] | MIC (Nakaseomyces glabratus [15]) [µg/mL] | MIC (Nakaseomyces glabratus [16]) [µg/mL] | MIC (Candida parapsilosis [17]) [µg/mL] | MIC (Candida parapsilosis [20]) [µg/mL] | MIC [21] [µg/mL] | MIC [22] [µg/mL] | MIC [23] [µg/mL] | MIC [24] [µg/mL] | further results
CC[C@@H]([C@H](C)O)n1ncn(-c2ccc(N3CCN(c4ccc(OC[C@@H]5CO[C@@](Cn6cncn6)(c6ccc(F)cc6F)C5)cc4)CC3)cc2)c1=O [POSACONAZOLE] | 0.12 (≈ 0.171 µM) | 0.008 (≈ 0.0114 µM) | 0.016 (≈ 0.0228 µM) | 0.008 (≈ 0.0114 µM) | 0.25 (≈ 0.357 µM) | 0.5 (≈ 0.713 µM) | 0.25 (≈ 0.357 µM) | 0.12 (≈ 0.171 µM) | 0.12 (≈ 0.171 µM) | 0.25 (≈ 0.357 µM) | 0.5 (≈ 0.713 µM) | > 8 | 1 (≈ 1.43 µM) | 0.25 (≈ 0.357 µM) | 0.03 (≈ 0.0428 µM) | 0.03 (≈ 0.0428 µM) | 0.03 (≈ 0.0428 µM) | 0.06 (≈ 0.0856 µM) | 0.12 (≈ 0.171 µM) | 0.06 (≈ 0.0856 µM) | MIC (Candida albicans [3]): 0.016 µg/mL (≈ 0.0228 µM); MIC (Candida tropicalis [11]): 0.25 µg/mL (≈ 0.357 µM); MIC (Candida parapsilosis [18]): 0.06 µg/mL (≈ 0.0856 µM); MIC (Candida parapsilosis [19]): 0.03 µg/mL (≈ 0.0428 µM); MIC (Candida albicans [25]): 0.008 µg/mL (≈ 0.0114 µM); MIC (Pichia kudriavzevii [26]): 0.25 µg/mL (≈ 0.357 µM)
Cc1nn(C)c(C)c1/[N+]([O-])=N/C#N | 32 (≈ 179 µM) | 32 (≈ 179 µM) | 32 (≈ 179 µM) | 32 (≈ 179 µM) | 32 (≈ 179 µM) | 32 (≈ 179 µM) | 32 (≈ 179 µM) | 64 (≈ 357 µM) | 128 (≈ 714 µM) | 64 (≈ 357 µM) | 64 (≈ 357 µM) | 16 (≈ 89.3 µM) | 64 (≈ 357 µM) | 64 (≈ 357 µM) | 64 (≈ 357 µM) | 64 (≈ 357 µM) | 32 (≈ 179 µM) | 32 (≈ 179 µM) | 32 (≈ 179 µM) | 32 (≈ 179 µM) | MIC (Candida albicans [3]): 32 µg/mL (≈ 179 µM); MIC (Candida parapsilosis [19]): 64 µg/mL (≈ 357 µM); MIC (Pichia kudriavzevii [26]): 16 µg/mL (≈ 89.3 µM); MIC (Escherichia coli): > 128 µg/mL; MIC (Proteus mirabilis): > 128 µg/mL; MIC (Pseudomonas aeruginosa [27]): > 128 µg/mL; MIC (Pseudomonas aeruginosa [28]): > 128 µg/mL; MIC (Staphylococcus aureus): > 128 µg/mL
Cc1nn(C)c(-c2cccs2)c1/[N+]([O-])=N/C#N | 32 (≈ 129 µM) | 4 (≈ 16.2 µM) | 4 (≈ 16.2 µM) | 4 (≈ 16.2 µM) | 1 (≈ 4.04 µM) | 1 (≈ 4.04 µM) | 2 (≈ 8.09 µM) | 32 (≈ 129 µM) | 32 (≈ 129 µM) | 32 (≈ 129 µM) | 2 (≈ 8.09 µM) | 2 (≈ 8.09 µM) | 2 (≈ 8.09 µM) | 2 (≈ 8.09 µM) | 16 (≈ 64.7 µM) | 32 (≈ 129 µM) | 0.25 (≈ 1.01 µM) | 0.25 (≈ 1.01 µM) | 0.5 (≈ 2.02 µM) | 0.5 (≈ 2.02 µM) | MIC (Candida tropicalis [11]): 64 µg/mL (≈ 259 µM); MIC (Candida parapsilosis [18]): 16 µg/mL (≈ 64.7 µM); MIC (Candida albicans [25]): 4 µg/mL (≈ 16.2 µM); MIC (Pichia kudriavzevii [26]): 1 µg/mL (≈ 4.04 µM)
Cc1cc(-c2c(/[N+]([O-])=N/C#N)c(C)nn2C)no1 | > 128 | 32 (≈ 130 µM) | 128 (≈ 520 µM) | 128 (≈ 520 µM) | 32 (≈ 130 µM) | 32 (≈ 130 µM) | 32 (≈ 130 µM) | > 128 | 128 (≈ 520 µM) | > 128 | 128 (≈ 520 µM) | 16 (≈ 65 µM) | 128 (≈ 520 µM) | 64 (≈ 260 µM) | 128 (≈ 520 µM) | > 128 | 8 (≈ 32.5 µM) | 8 (≈ 32.5 µM) | 8 (≈ 32.5 µM) | 8 (≈ 32.5 µM) | MIC (Candida albicans [3]): 32 µg/mL (≈ 130 µM); MIC (Candida parapsilosis [19]): 128 µg/mL (≈ 520 µM); MIC (Pichia kudriavzevii [26]): 16 µg/mL (≈ 65 µM); MIC (Escherichia coli): > 128 µg/mL; MIC (Proteus mirabilis): > 128 µg/mL; MIC (Pseudomonas aeruginosa [27]): > 128 µg/mL; MIC (Pseudomonas aeruginosa [28]): > 128 µg/mL; MIC (Staphylococcus aureus): > 128 µg/mL
Cc1c(/[N+]([O-])=N/C#N)c(-c2ccco2)nn1C | 32 (≈ 138 µM) | 2 (≈ 8.65 µM) | 4 (≈ 17.3 µM) | 4 (≈ 17.3 µM) | 1 (≈ 4.32 µM) | 2 (≈ 8.65 µM) | 2 (≈ 8.65 µM) | 128 (≈ 554 µM) | 32 (≈ 138 µM) | 128 (≈ 554 µM) | 1 (≈ 4.32 µM) | 2 (≈ 8.65 µM) | 1 (≈ 4.32 µM) | 1 (≈ 4.32 µM) | 8 (≈ 34.6 µM) | 64 (≈ 277 µM) | 0.25 (≈ 1.08 µM) | 0.25 (≈ 1.08 µM) | 0.25 (≈ 1.08 µM) | 0.25 (≈ 1.08 µM) | MIC (Candida tropicalis [11]): 128 µg/mL (≈ 554 µM); MIC (Candida parapsilosis [18]): 16 µg/mL (≈ 69.2 µM); MIC (Candida albicans [25]): 1 µg/mL (≈ 4.32 µM); MIC (Pichia kudriavzevii [26]): 1 µg/mL (≈ 4.32 µM)
